How the values were obtained:
Plasmodium falciparum [1] = assay: Antimalarial activity against Plasmodium falciparum 3D7 after 48 hrs by parasite lactate dehydrogenase assay; format: functional, organism-based; details: 3D7, 48 h
How it was run: (§1)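 Parasite survival read by parasite lactate dehydrogenase (pLDH) assay. Single-concentration prescreen at […]; compounds with 0–15% survival were taken to dose–response. Ten three-fold serial dilutions in triplicate, incubated 48 h in a gassed airtight box, developed with NBT/PES. IC50 from sigmoidal curve of % survival relative to control against log concentration.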

Plasmodium falciparum [2] = assay: Antimalarial activity against Plasmodium falciparum FCR3 after 48 hrs by parasite lactate dehydrogenase assay; format: functional, organism-based; details: FCR3, 48 h; how it was run: as §1
[3] = Cytotoxicity against human WI38 cells after 48 hrs by SRB assay; format: cell-based; details: WI-38, 48 h
How it was run: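 WI-38 human fetal lung fibroblasts (passages 21–50) in EMEM with 10% FBS, 2 mM L-glutamine and gentamicin, at 37 °C and 5% CO2. Seeded at 10 000 cells/well, grown 24 h, then given compound in DMSO diluted in medium to 5 concentrations for 48 h. Cells were fixed with cold 50% TCA and stained with SRB, and dye was read at 540 nm. IC50 by non-linear regression against untreated controls.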

[4] = Cytotoxicity against human WI38 cells assessed as cell viability at 100 uM after 48 hrs by SRB assay; format: cell-based, WI-38; details: read-out: Activity
How it was run: (§2)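 WI-38 fibroblasts (passages 21–50) were seeded at 10 000 cells/well for 24 h, then exposed for 48 h to compound dissolved in DMSO and diluted in medium. Viable cells were fixed with cold 50% trichloroacetic acid and stained with sulforhodamine B. Bound dye was extracted with 10 mM Tris base and read at 540 nm. Viability relative to drug-free cells.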

[5] = Cytotoxicity against human WI38 cells assessed as cell viability at 10 uM after 48 hrs by SRB assay; format: cell-based, WI-38; details: read-out: Activity; how it was run: as §2
[6] = Cytotoxicity against human WI38 cells assessed as cell viability at 1 uM after 48 hrs by SRB assay; format: cell-based, WI-38; details: read-out: Activity; how it was run: as §2
[7] = Cytotoxicity against human WI38 cells assessed as cell viability at 0.1 uM after 48 hrs by SRB assay; format: cell-based, WI-38; details: read-out: Activity; how it was run: as §2
[8] = Cytotoxicity against human WI38 cells assessed as cell viability at 0.01 uM after 48 hrs by SRB assay; format: cell-based, WI-38; details: read-out: Activity; how it was run: as §2

| IC50 (Plasmodium falciparum [1]) [nM] | IC50 (Plasmodium falciparum [2]) [nM] | Structure (SMILES) | IC50 [3] [µM] | viability at 48 h, 100 µM [4] [%] | viability at 48 h, 10 µM [5] [%] | viability at 48 h, 1 µM [6] [%] | viability at 48 h, 0.1 µM [7] [%] | viability at 48 h, 0.01 µM [8] [%] |
| --- | --- | --- | --- | --- | --- | --- | --- | --- |
| > 100000 | > 100000 | CC(C)(C)c1ccc2c(c1)[C@H]1O[C@H](COCc3ccccc3)[C@@H](OCc3ccccc3)[C@H](OCc3ccccc3)[C@H]1CS2 |  |  |  |  |  |  |
| > 100000 | 2260 | Cc1cccc2c1SC[C@@H]1[C@@H](OCc3ccccc3)[C@H](OCc3ccccc3)[C@@H](COCc3ccccc3)O[C@H]21 | > 100 | 68.8 | 85.4 | 97.5 | 99.5 | 103 |
| > 100000 | 7110 | c1ccc(COC[C@H]2O[C@@H]3c4c(ccc5ccccc45)SC[C@@H]3[C@@H](OCc3ccccc3)[C@@H]2OCc2ccccc2)cc1 | > 100 |  |  |  |  |  |
| > 100000 | > 100000 | CC(=O)OC[C@H]1O[C@@H]2c3cc(C(C)(C)C)ccc3SC[C@@H]2[C@@H](OC(C)=O)[C@@H]1OC(C)=O |  |  |  |  |  |  |
| > 100000 | > 100000 | CC(C)(C)c1ccc2c(c1)[C@H]1O[C@H](CO)[C@@H](O)[C@H](O)[C@H]1CS2 |  |  |  |  |  |  |
| > 100000 | 10300 | [O-][S@@+]1C[C@@H]2[C@@H](OCc3ccccc3)[C@H](OCc3ccccc3)[C@@H](COCc3ccccc3)O[C@@H]2c2ccccc21 | > 100 |  |  |  |  |  |
| > 100000 | 4110 | Cc1ccc2c(c1)[C@H]1O[C@H](COCc3ccccc3)[C@@H](OCc3ccccc3)[C@H](OCc3ccccc3)[C@H]1C[S@+]2[O-] | > 100 | 69.7 | 95.9 | 99.1 | 101 | 103 |
| 2750 | 2620 | COc1ccc2c(c1)[C@H]1O[C@H](COCc3ccccc3)[C@@H](OCc3ccccc3)[C@H](OCc3ccccc3)[C@H]1C[S@+]2[O-] | > 100 | 79.9 | 95.8 | 97.4 | 100 | 99.8 |
| 300 | 330 | CC(C)(C)c1ccc2c(c1)[C@H]1O[C@H](COCc3ccccc3)[C@@H](OCc3ccccc3)[C@H](OCc3ccccc3)[C@H]1C[S@+]2[O-] | > 100 | 55.9 | 92.8 | 100 | 102 | 102 |
| 4130 | 2760 | Cc1cccc2c1[S@@+]([O-])C[C@@H]1[C@@H](OCc3ccccc3)[C@H](OCc3ccccc3)[C@@H](COCc3ccccc3)O[C@H]21 | > 100 | 67.1 | 84.7 | 99.2 | 99.5 | 102 |
| 3550 | 520 | [O-][S@@+]1C[C@@H]2[C@@H](OCc3ccccc3)[C@H](OCc3ccccc3)[C@@H](COCc3ccccc3)O[C@@H]2c2c1ccc1ccccc21 | > 100 | 89 | 93.7 | 96 | 92.5 | 96 |
| > 100000 | > 100000 | [O-][S@+]1C[C@@H]2[C@@H](OCc3ccccc3)[C@H](OCc3ccccc3)[C@@H](COCc3ccccc3)O[C@@H]2c2ccccc21 |  |  |  |  |  |  |
| 2570 | 2910 | Cc1ccc2c(c1)[C@H]1O[C@H](COCc3ccccc3)[C@@H](OCc3ccccc3)[C@H](OCc3ccccc3)[C@H]1C[S@@+]2[O-] | > 100 | 70.3 | 92.6 | 100 | 101 | 101 |
| 2210 | 2070 | COc1ccc2c(c1)[C@H]1O[C@H](COCc3ccccc3)[C@@H](OCc3ccccc3)[C@H](OCc3ccccc3)[C@H]1C[S@@+]2[O-] | 8.76 | 27.2 | 55.4 | 97.2 | 98 | 97.4 |
| 1330 | 330 | CC(C)(C)c1ccc2c(c1)[C@H]1O[C@H](COCc3ccccc3)[C@@H](OCc3ccccc3)[C@H](OCc3ccccc3)[C@H]1C[S@@+]2[O-] | > 100 | 60.2 | 86.9 | 97.1 | 98.8 | 100 |
| 6290 | 4340 | Cc1cccc2c1[S@+]([O-])C[C@@H]1[C@@H](OCc3ccccc3)[C@H](OCc3ccccc3)[C@@H](COCc3ccccc3)O[C@H]21 | > 100 | 52.5 | 88.2 | 95.5 | 99.3 | 101 |

| IC50 (Plasmodium falciparum [1]) [nM] | IC50 (Plasmodium falciparum [2]) [nM] | Structure (SMILES) | IC50 [3] [µM] | viability at 48 h, 100 µM [4] [%] | viability at 48 h, 10 µM [5] [%] | viability at 48 h, 1 µM [6] [%] | viability at 48 h, 0.1 µM [7] [%] | viability at 48 h, 0.01 µM [8] [%] |
| --- | --- | --- | --- | --- | --- | --- | --- | --- |
| 2550 | 2170 | [O-][S@+]1C[C@@H]2[C@@H](OCc3ccccc3)[C@H](OCc3ccccc3)[C@@H](COCc3ccccc3)O[C@@H]2c2c1ccc1ccccc21 | > 100 | 79.4 | 94.5 | 96.7 | 98.5 | 101 |
| > 100000 | 3950 | O=S1(=O)C[C@@H]2[C@@H](OCc3ccccc3)[C@H](OCc3ccccc3)[C@@H](COCc3ccccc3)O[C@@H]2c2ccccc21 | > 100 | 67.8 | 92.4 | 97 | 97 | 97.8 |
| 2320 | 1930 | Cc1ccc2c(c1)[C@H]1O[C@H](COCc3ccccc3)[C@@H](OCc3ccccc3)[C@H](OCc3ccccc3)[C@H]1CS2(=O)=O | > 100 | 68.5 | 91.7 | 94.6 | 95.7 | 99.5 |
| 1800 | 1700 | COc1ccc2c(c1)[C@H]1O[C@H](COCc3ccccc3)[C@@H](OCc3ccccc3)[C@H](OCc3ccccc3)[C@H]1CS2(=O)=O | > 100 |  |  |  |  |  |
| 390 | 280 | CC(C)(C)c1ccc2c(c1)[C@H]1O[C@H](COCc3ccccc3)[C@@H](OCc3ccccc3)[C@H](OCc3ccccc3)[C@H]1CS2(=O)=O | > 100 | 71.7 | 91 | 92.7 | 96.3 | 96.7 |
| 2340 | 1620 | Cc1cccc2c1S(=O)(=O)C[C@@H]1[C@@H](OCc3ccccc3)[C@H](OCc3ccccc3)[C@@H](COCc3ccccc3)O[C@H]21 | > 100 |  |  |  |  |  |
| 2090 | 3830 | O=S1(=O)C[C@@H]2[C@@H](OCc3ccccc3)[C@H](OCc3ccccc3)[C@@H](COCc3ccccc3)O[C@@H]2c2c1ccc1ccccc21 | > 100 |  |  |  |  |  |
| > 100000 | > 100000 | CC(=O)OC[C@H]1O[C@@H]2c3cc(C(C)(C)C)ccc3S(=O)(=O)C[C@@H]2[C@@H](OC(C)=O)[C@@H]1OC(C)=O |  |  |  |  |  |  |
| > 100000 | > 100000 | CC(C)(C)c1ccc2c(c1)[C@H]1O[C@H](CO)[C@@H](O)[C@H](O)[C@H]1CS2(=O)=O |  |  |  |  |  |  |
| 4140 | 3210 | O=S1(=O)C[C@@H]2[C@@H](OCc3ccccc3)[C@H](OCc3ccccc3)[C@@H](COCc3ccccc3)O[C@H]2c2ccccc21 | > 100 |  |  |  |  |  |
| 2340 | 1690 | Cc1ccc2c(c1)[C@@H]1O[C@H](COCc3ccccc3)[C@@H](OCc3ccccc3)[C@H](OCc3ccccc3)[C@H]1CS2(=O)=O | > 100 |  |  |  |  |  |
| 2500 | 1950 | COc1ccc2c(c1)[C@@H]1O[C@H](COCc3ccccc3)[C@@H](OCc3ccccc3)[C@H](OCc3ccccc3)[C@H]1CS2(=O)=O | > 100 |  |  |  |  |  |
| > 100000 | 700 | CC(C)(C)c1ccc2c(c1)[C@@H]1O[C@H](COCc3ccccc3)[C@@H](OCc3ccccc3)[C@H](OCc3ccccc3)[C@H]1CS2(=O)=O | > 100 |  |  |  |  |  |
| 3400 | 2140 | Cc1cccc2c1S(=O)(=O)C[C@@H]1[C@@H](OCc3ccccc3)[C@H](OCc3ccccc3)[C@@H](COCc3ccccc3)O[C@@H]21 | > 100 |  |  |  |  |  |
| > 100000 | > 100000 | O=S1(=O)C[C@@H]2[C@@H](OCc3ccccc3)[C@H](OCc3ccccc3)[C@@H](COCc3ccccc3)O[C@H]2c2c1ccc1ccccc21 |  |  |  |  |  |  |
